Measured values from ChEMBL document CHEMBL1123822, “Lysosomotropic agents. 7. Broad-spectrum antifungal activity of lysosomotropic detergents” (1987).
≈ marks a conversion by molar mass, not a printed value.

Experiments:
Type in all cases: functional
Aspergillus fumigatus = assay: The compound was tested for antifungal activity against Aspergillus fumigatus MF4839 using agar dilution assay
Method in brief: (§1)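 Standardized agar dilution in Kimmig agar with 5% glycerol. Lysosomotropic detergents solubilized in 10% Me₂SO. Twofold serial dilutions in sterile distilled water gave final agar concentrations of 128 to 0.06 μg/mL. Stated error ±1 dilution stage.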

Candida tropicalis [1] = assay: The compound was tested for antifungal activity against Candida tropicalis MY1012 using agar dilution assay
Method in brief: (§2)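 Standardized agar dilution on Kimmig agar with 5% glycerol. Detergents solubilized in 10% Me2SO; desoxycholate-stabilized amphotericin B diluted and titrated in sterile distilled water. Twofold dilutions in sterile distilled water gave final agar concentrations of 128 to 0.06 μg/mL. Error limit ±1 dilution stage.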

Saccharomyces cerevisiae [2] = assay: The compound was tested for antifungal activity against Saccharomyces cerevisiae MY1027 using agar dilution assay; method in brief: as §2
Phoma = assay: The compound was evaluated for zone inhibition against Phoma sp (MF4332) using disk diffusion assay; 23 Fuzzy edges
Method in brief: (§3)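 Filter-paper disks (6.2 mm) loaded with 25 μL of a 250 μg/mL methanol solution, dried at room temperature, laid on seeded agar and rewet with 25 μL 10% aqueous Me₂SO. Media were unbuffered, pH ca. 4.5–5.6: potato dextrose agar for filamentous fungi, sabouraud dextrose agar for yeasts, unless noted. Inhibition zone diameter read after overnight incubation, ±1 mm. Zone edges scored fuzzy, slightly hazy, hazy or very hazy.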

Candida albicans [3] = assay: The compound was tested for antifungal activity against Candida albicans MY1013 using agar dilution assay; method in brief: as §1
Candida albicans [4] = assay: The compound was tested for antifungal activity against Candida albicans MY1058 using agar dilution assay; method in brief: as §1
Trichoderma viride = assay: The compound was evaluated for zone inhibition against Trichoderma lignorum (MF3560) using disk diffusion assay; 24 Fuzzy edges; method in brief: as §3
Papiliotrema laurentii [5] = assay: The compound was evaluated for zone inhibition against Cryptococcus laurentii MY1077 using disk diffusion assay; 22 Fuzzy edges; method in brief: as §3
Naganishia albida = assay: The compound was evaluated for zone inhibition against Cryptococcus albidus MY1070 using disk diffusion assay; 23 Fuzzy edges
Method in brief: (§4)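 Disk diffusion: 25 μL of 250 μg/mL drug in methanol on 6.2 mm paper disks, dried at room temperature, placed on seeded agar and rewet with 25 μL 10% aqueous Me₂SO. Zones were read after overnight incubation, ±1 mm. Media were unbuffered, pH ca. 4.5–5.6: potato dextrose agar for filamentous fungi, Sabouraud dextrose for yeasts, unless YNB (76 mM ammonium sulfate, sole nitrogen source) or YED is named. Zone edges were scored fuzzy, slightly hazy, hazy or very hazy.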

Saccharomyces cerevisiae [6] = assay: The compound was evaluated for mean zone diameter (inhibition) against yeast at the concentration of 125 ug/mL
Method in brief: (§5)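 Filter-paper disk diffusion (6.2 mm disks) with drug in methanol at the stated level, 25 μL per disk. Disks were air-dried at room temperature, laid on seeded agar, rewet with 25 μL 10% aqueous Me₂SO and incubated overnight. Media were unbuffered, pH ca. 4.5–5.6. The panel was 21 yeasts and 21 filamentous fungi. Zones of 0 mm were excluded from means.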

Nakaseomyces glabratus [7] = assay: The compound was evaluated for zone inhibition against Torulopsis glabrata MY1062 using disk diffusion assay; method in brief: as §3
Pichia kudriavzevii = assay: The compound was tested for antifungal activity against Candida krusei MY1020 using agar dilution assay; method in brief: as §1
Ustilago maydis = assay: The compound was evaluated for zone inhibition against Ustilago zeae (MF1996) using disk diffusion assay; 28 Fuzzy edges; method in brief: as §3
Cephalosporium = assay: The compound was evaluated for zone inhibition against Cephalosporium sp (MF4641) using disk diffusion assay; method in brief: as §4
Candida parapsilosis [8] = assay: The compound was tested for antifungal activity against Candida parapsilosis MY1009 using agar dilution assay; conditions: Lodderomyces parapsilosis; method in brief: as §1
Candida parapsilosis [9] = assay: The compound was tested for antifungal activity against Candida parapsilosis MY1010 using agar dilution assay; conditions: Lodderomyces parapsilosis; method in brief: as §1
Penicillium [10] = assay: The compound was evaluated for zone inhibition against Penicillium sp (MF5014) using disk diffusion assay; 22 Fuzzy edges; method in brief: as §3
Penicillium [11] = assay: The compound was evaluated for zone inhibition against Penicillium sp (MF5020) using disk diffusion assay; 21 Fuzzy edges; method in brief: as §3
Saccharomyces cerevisiae [12] = assay: The compound was evaluated for mean zone diameter (inhibition) against yeast at the concentration of 250 ug/mL; method in brief: as §5
Papiliotrema laurentii [13] = assay: The compound was evaluated for zone inhibition against Cryptococcus laurentii MY1074 using disk diffusion assay; 16 slightly hazy; method in brief: as §3
Saccharomyces cerevisiae [14] = assay: The compound was evaluated for mean zone diameter (inhibition) against yeast at the concentration of 62.5 ug/mL; method in brief: as §5
Aspergillus flavus = assay: The compound was tested for antifungal activity against Aspergillus flavus MF0383 using agar dilution assay; method in brief: as §1
Rhizomucor miehei = assay: The compound was evaluated for zone inhibition against Rhizomucor miehei (MF4784) using disk diffusion assay; method in brief: as §3
Diutina rugosa = assay: The compound was tested for antifungal activity against Candida rugosa MY1022 using agar dilution assay; method in brief: as §1
Penicillium [15] = assay: The compound was evaluated for zone inhibition against Penicillium sp (MF5016) using disk diffusion assay; 25 Fuzzy edges; method in brief: as §3
Candida albicans [16] = assay: The compound was tested for antifungal activity against Candida albicans MY1055 using agar dilution assay; method in brief: as §1
Fusarium oxysporum = assay: The compound was evaluated for zone inhibition against Fusarium oxysporum (MF4014) using disk diffusion assay; method in brief: as §3
Kluyveromyces marxianus [17] = assay: The compound was evaluated for zone inhibition against Kluyveromyces fragilis MY1113 using disk diffusion assay; 13 Fuzzy edges; method in brief: as §3
Candida albicans [18] = assay: The compound was tested for antifungal activity against Candida albicans MY0992 using agar dilution assay; method in brief: as §1
Cryptococcus neoformans [19] = assay: The compound was tested for antifungal activity against Cryptococcus neoformans MY1146 using agar dilution assay; method in brief: as §2
Candida tropicalis [20] = assay: The compound was evaluated for zone inhibition against Candida tropicalis MY1012 using disk diffusion assay; 25 Fuzzy edges; method in brief: as §4
Cryptococcus neoformans [21] = assay: The compound was tested for antifungal activity against Cryptococcus neoformans MY1051 using agar dilution assay; method in brief: as §2
Candida albicans [22] = assay: The compound was tested for antifungal activity against Candida stellatoidea MY1017 using agar dilution assay; method in brief: as §2
Candida albicans [23] = assay: The compound was tested for antifungal activity against Candida albicans My1029 using agar dilution assay; method in brief: as §1
Penicillium italicum = assay: The compound was tested for antifungal activity against Penicillium italicum MF2819 using agar dilution assay; method in brief: as §2
Kluyveromyces marxianus [24] = assay: The compound was tested for antifungal activity against Candida pseudotropicalis MY1040 using agar dilution assay; method in brief: as §1
Nakaseomyces glabratus [25] = assay: The compound was tested for antifungal activity against Torulopsis glabrata MY1059 using agar dilution assay; method in brief: as §2
Trichoderma = assay: The compound was evaluated for zone inhibition against Trichoderma sp (MF4064) using disk diffusion assay; method in brief: as §3
Saccharomyces cerevisiae [26] = assay: The compound was evaluated for zone inhibition against Saccharomyces cerevisiae YED MY34 using disk diffusion assay; method in brief: as §3
Candida tropicalis [27] = assay: The compound was tested for antifungal activity against Candida tropicalis MY1011 using agar dilution assay; method in brief: as §2
[28] = system: Meyerozyma guilliermondii; assay: The compound was tested for antifungal activity against Candida guilliermondii MY1019 using agar dilution assay; method in brief: as §1
Saccharomyces cerevisiae [29] = assay: The compound was evaluated for zone inhibition against Saccharomyces cerevisiae MY410 using disk diffusion assay; 9 Fuzzy edges; method in brief: as §3
Cercospora beticola = assay: The compound was evaluated for zone inhibition against Cercospora beticola (MF4608) using disk diffusion assay; 22 Fuzzy edges; method in brief: as §4

CCCCCCCCCCCCn1ccnc1
MIC (Aspergillus fumigatus): 16 µg/mL (≈ 67.7 µM)
MIC (Candida tropicalis [1]): 8 µg/mL (≈ 33.8 µM)
MIC (Saccharomyces cerevisiae [2]): 8 µg/mL (≈ 33.8 µM)
Inhibition zone (Phoma): 23 mm
MIC (Candida albicans [3]): 16 µg/mL (≈ 67.7 µM)
MIC (Candida albicans [4]): 32 µg/mL (≈ 135 µM)
Inhibition zone (Trichoderma viride): 24 mm
Inhibition zone (Papiliotrema laurentii [5]): 22 mm
Inhibition zone (Naganishia albida): 23 mm
Inhibition zone (Saccharomyces cerevisiae [6]): 15.8 mm
Inhibition zone (Nakaseomyces glabratus [7]): 11 mm
MIC (Pichia kudriavzevii): 32 µg/mL (≈ 135 µM)
Inhibition zone (Ustilago maydis): 28 mm
Inhibition zone (Cephalosporium): 13 mm
MIC (Candida parapsilosis [8]): 32 µg/mL (≈ 135 µM)
MIC (Candida parapsilosis [9]): 16 µg/mL (≈ 67.7 µM)
Inhibition zone (Penicillium [10]): 22 mm
Inhibition zone (Penicillium [11]): 21 mm
Inhibition zone (Saccharomyces cerevisiae [12]): 16.8 mm
Inhibition zone (Papiliotrema laurentii [13]): 16 mm
Inhibition zone (Saccharomyces cerevisiae [14]): 14.4 mm
MIC (Aspergillus flavus): 16 µg/mL (≈ 67.7 µM)
Inhibition zone (Rhizomucor miehei): 15 mm
MIC (Diutina rugosa): 32 µg/mL (≈ 135 µM)
Inhibition zone (Penicillium [15]): 25 mm
MIC (Candida albicans [16]): 32 µg/mL (≈ 135 µM)
Inhibition zone (Fusarium oxysporum): 18 mm
Inhibition zone (Kluyveromyces marxianus [17]): 13 mm
MIC (Candida albicans [18]): 32 µg/mL (≈ 135 µM)
MIC (Cryptococcus neoformans [19]): 4 µg/mL (≈ 16.9 µM)
Inhibition zone (Candida tropicalis [20]): 25 mm
MIC (Cryptococcus neoformans [21]): 4 µg/mL (≈ 16.9 µM)
MIC (Candida albicans [22]): 16 µg/mL (≈ 67.7 µM)
MIC (Candida albicans [23]): 32 µg/mL (≈ 135 µM)
MIC (Penicillium italicum): 4 µg/mL (≈ 16.9 µM)
MIC (Kluyveromyces marxianus [24]): 16 µg/mL (≈ 67.7 µM)
MIC (Nakaseomyces glabratus [25]): 16 µg/mL (≈ 67.7 µM)
Inhibition zone (Trichoderma): 18 mm
Inhibition zone (Saccharomyces cerevisiae [26]): 15 mm
MIC (Candida tropicalis [27]): 32 µg/mL (≈ 135 µM)
MIC [28]: 16 µg/mL (≈ 67.7 µM)
Inhibition zone (Saccharomyces cerevisiae [29]): 9 mm
Inhibition zone (Cercospora beticola): 22 mm
